Values belong to the compound of their own block, whether it stands above or below them.
Key:
[1] = biological target: T1, Glutamate NMDA receptor; Grin1/Grin2b (Rattus norvegicus) (UniProt P35439+Q00960); test: Positive allosteric modulation of recombinant rat GluN1/GluN2B receptor expressed in xenopus laevis oocyte assessed as potentiation of glutamate and glycine-induced current response at 30 uM at holding potential -40mV by two electrode voltage clamp method relative to control
Procedure, shortened: (§1)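 Two-electrode voltage clamp at -40 mV, 23°C, pH 7.4 Ba²⁺ recording solution, on Xenopus oocytes expressing rat NMDA receptors. Currents were evoked by 100 µM glutamate plus 30 µM glycine, with compound co-applied (DMSO 0.05–0.5% final). […] Each compound used at least 4 oocytes from at least 2 frogs.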

[2] = biological target: T2, Ionotropic glutamate receptor NMDA 1/2D (Rattus norvegicus) (UniProt P35439+Q62645); test: Positive allosteric modulation of recombinant rat GluN1/GluN2D receptor expressed in xenopus laevis oocyte assessed as potentiation of glutamate and glycine-induced current response at 30 uM at holding potential -40mV by two electrode voltage clamp method relative to control
Procedure, shortened: (§2)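 Two-electrode voltage clamp at -40 mV, 23°C, pH 7.4 Ba²⁺ recording solution, on Xenopus oocytes expressing rat NMDA receptors. Currents were evoked by 100 µM glutamate plus 30 µM glycine, with compound co-applied (DMSO 0.05–0.5% final). Each compound used at least 4 oocytes from at least 2 frogs.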

[3] = biological target: Glutamate NMDA receptor; Grin1/Grin2c (Rattus norvegicus, UniProt P35439+Q00961); test: Positive allosteric modulation of recombinant rat GluN1/GluN2C receptor expressed in xenopus laevis oocyte assessed as potentiation of glutamate and glycine-induced current response at holding potential -40mV by two electrode voltage clamp method; procedure, shortened: as §2
[4] = biological target: Glutamate NMDA receptor; Grin1/Grin2b (Rattus norvegicus, UniProt P35439+Q00960); test: Positive allosteric modulation of recombinant rat GluN1/GluN2B receptor expressed in xenopus laevis oocyte assessed as potentiation of glutamate and glycine-induced current response at holding potential -40mV by two electrode voltage clamp method; procedure, shortened: as §2
[5] = biological target: T3, Glutamate NMDA receptor; Grin1/Grin2c (Rattus norvegicus) (UniProt P35439+Q00961); test: Positive allosteric modulation of recombinant rat GluN1/GluN2C receptor expressed in xenopus laevis oocyte assessed as potentiation of glutamate and glycine-induced current response at 30 uM at holding potential -40mV by two electrode voltage clamp method relative to control; procedure, shortened: as §2
[6] = biological target: Ionotropic glutamate receptor NMDA 1/2D (Rattus norvegicus, UniProt P35439+Q62645); test: Positive allosteric modulation of recombinant rat GluN1/GluN2D receptor expressed in xenopus laevis oocyte assessed as potentiation of glutamate and glycine-induced current response at holding potential -40mV by two electrode voltage clamp method; procedure, shortened: as §2
[7] = biological target: T1, Glutamate NMDA receptor; Grin1/Grin2b (Rattus norvegicus); test: Positive allosteric modulation of recombinant rat GluN1/GluN2B receptor expressed in xenopus laevis oocyte assessed as compound concentration required to show two fold increase in glutamate and glycine-induced current response at holding potential -40mV by two electrode voltage clamp method
[8] = biological target: T3, Glutamate NMDA receptor; Grin1/Grin2c (Rattus norvegicus); test: Positive allosteric modulation of recombinant rat GluN1/GluN2C receptor expressed in xenopus laevis oocyte assessed as compound concentration required to show two fold increase in glutamate and glycine-induced current response at holding potential -40mV by two electrode voltage clamp method
[9] = biological target: T2, Ionotropic glutamate receptor NMDA 1/2D (Rattus norvegicus); test: Positive allosteric modulation of recombinant rat GluN1/GluN2D receptor expressed in xenopus laevis oocyte assessed as compound concentration required to show two fold increase in glutamate and glycine-induced current response at holding potential -40mV by two electrode voltage clamp method
[10] = biological target: T3, Glutamate NMDA receptor; Grin1/Grin2c (Rattus norvegicus); test: Positive allosteric modulation of recombinant rat GluN1/GluN2C receptor expressed in xenopus laevis oocyte assessed as potentiation of glutamate and glycine-induced current response at 10 uM at holding potential -40mV by two electrode voltage clamp method relative to control; procedure, shortened: as §1
[11] = biological target: T1, Glutamate NMDA receptor; Grin1/Grin2b (Rattus norvegicus); test: Positive allosteric modulation of recombinant rat GluN1/GluN2B receptor expressed in xenopus laevis oocyte assessed as potentiation of glutamate and glycine-induced current response at 10 uM at holding potential -40mV by two electrode voltage clamp method relative to control; conditions: 30 uM, in the assay text read “at 30 uM” for “at 10 uM”; procedure, shortened: as §1
[12] = biological target: T2, Ionotropic glutamate receptor NMDA 1/2D (Rattus norvegicus); test: Positive allosteric modulation of recombinant rat GluN1/GluN2D receptor expressed in xenopus laevis oocyte assessed as potentiation of glutamate and glycine-induced current response at 10 uM at holding potential -40mV by two electrode voltage clamp method relative to control; procedure, shortened: as §1

Compound: CCOc1ccc(OCC2c3ccc(OC(C)C)cc3CCN2C(=S)c2cccc(C(F)(F)F)c2)cc1 (stereo not drawn)
Emax [1]: 190%
Emax [2]: 128%
EC50 [3]: 0.35 µM
EC50 [4]: 0.72 µM
Emax [5]: 141%
EC50 [6]: 0.45 µM

Compound: CCOc1ccc(OCC2c3ccc(OC4CCCC4)cc3CCN2C(=O)c2cccc(F)c2)cc1 (stereo not drawn)
Activity [1]: 202%
Emax [1]: 210%
Activity [2]: 161%
Emax [2]: 163%
EC50 [3]: 4.5 µM
EC50 [4]: 4.4 µM
Activity [5]: 169%
Emax [5]: 173%
EC50 [6]: 4.9 µM

Compound: CC(C)Oc1ccc(OCC2c3ccc(OC(C)C)cc3CCN2C(=S)c2cccc(C(F)(F)F)c2)cc1 (stereo not drawn)
Emax [1]: 191%
Emax [2]: 133%
EC50 [3]: 0.34 µM
EC50 [4]: 0.27 µM
Emax [5]: 162%
EC50 [6]: 0.33 µM

Compound: CCOc1ccc(OC[C@@H]2c3ccc(OC(C)C)cc3CCN2C(=S)c2cccc(F)c2)cc1
Emax [1]: 213%
CD [7]: 1.4 µM
Emax [2]: 179%
EC50 [3]: 0.38 µM
EC50 [4]: 0.49 µM
Emax [5]: 154%
EC50 [6]: 0.58 µM

Compound: CC(C)Oc1ccc2c(c1)CCN(C(=O)c1cccc(F)c1)C2COc1ccc(OC(F)(F)F)cc1 (stereo not drawn)
Activity [1]: 124%
Emax [1]: 123%
Activity [2]: 136%
Emax [2]: 137%
EC50 [3]: 2.5 µM
EC50 [4]: 3.2 µM
Activity [5]: 154%
Emax [5]: 157%
EC50 [6]: 4.1 µM

Compound: COc1ccc(OCC2c3ccc(N(C)C(C)C)cc3CCN2C(=O)c2cccc(Cl)c2)cc1 (stereo not drawn)
Activity [1]: 228%
Emax [1]: 235%
Activity [2]: 500%
Emax [2]: 549%
EC50 [3]: 2 µM
EC50 [4]: 5.9 µM
Activity [5]: 404%
Emax [5]: 424%
EC50 [6]: 4 µM

Compound: COc1ccc(OCC2c3ccc(N4CCOCC4)cc3CCN2C(=O)c2cccc(Br)c2)cc1 (stereo not drawn)
Activity [1]: 152%
Emax [1]: 165%
Activity [2]: 284%
Emax [2]: 425%
EC50 [3]: 3 µM
EC50 [4]: 4.8 µM
Activity [5]: 279%
Emax [5]: 314%
EC50 [6]: 4.3 µM

Compound: COc1ccc(OCC2c3ccc(OC4CCCCC4)cc3CCN2C(=O)c2cccc(Cl)c2)cc1 (stereo not drawn)
Activity [1]: 259%
Emax [1]: 265%
Activity [2]: 309%
Emax [2]: 317%
EC50 [3]: 1.2 µM
EC50 [4]: 2.7 µM
Activity [5]: 222%
Emax [5]: 225%
EC50 [6]: 1.9 µM

Compound: CCOc1ccc2c(c1)CCN(C(=O)c1cccc(Cl)c1)C2COc1ccc(OC)cc1 (stereo not drawn)
Activity [1]: 158%
Emax [1]: 167%
Activity [2]: 329%
Emax [2]: 344%
EC50 [3]: 2.4 µM
EC50 [4]: 7.8 µM
Activity [5]: 285%
Emax [5]: 294%
EC50 [6]: 3 µM

Compound: CCOc1ccc(OCC2c3ccc(OC(C)C)cc3CCN2C(=S)c2ccc(F)c(Cl)c2)cc1 (stereo not drawn)
Emax [1]: 222%
CD [7]: 17 µM
Emax [2]: 128%
EC50 [3]: 0.35 µM
EC50 [4]: 0.84 µM
Emax [5]: 159%
EC50 [6]: 0.44 µM

Other lines, results leading:

Activity [1]: 198%
Emax [1]: 203%
Activity [2]: 335%
Emax [2]: 351%
EC50 [3]: 2.8 µM
EC50 [4]: 5.3 µM
Activity [5]: 337%
Emax [5]: 358%
EC50 [6]: 3.4 µM
Compound: COc1ccc(OCC2c3ccc(OC(C)C)cc3CCN2C(=O)c2cccc([N+](=O)[O-])c2)cc1 (stereo not drawn)

Activity [1]: 159%
Emax [1]: 172%
Activity [2]: 408%
Emax [2]: 414%
EC50 [3]: 0.69 µM
EC50 [4]: 1.7 µM
Activity [5]: 215%
Emax [5]: 310%
EC50 [6]: 1.6 µM
Compound: COc1ccc(OCC2c3ccc(OC(C)C)cc3CCN2C(=O)c2cccc(I)c2)cc1 (stereo not drawn)

Emax [1]: 259%
CD [7]: 1.9 µM
Emax [2]: 208%
CD [8]: 2.1 µM
CD [9]: 4.2 µM
EC50 [3]: 0.97 µM
EC50 [4]: 1.4 µM
Emax [5]: 226%
EC50 [6]: 1.1 µM
Compound: COc1ccc(OCC2c3ccc(OC(C)C)cc3CCN2C(=S)c2cccc(F)c2)cc1 (stereo not drawn)

Emax ([10]; 10 uM): 128%
Activity ([10]; 30 uM, in the assay text read “at 30 uM” for “at 10 uM”): 126%
Emax [11]: 158%
Activity [12]: 102%
EC50 [3]: 1.8 µM
EC50 [4]: 5.3 µM
Compound: CCOc1ccc(OCC2c3ccc(OC(C)C)cc3CCN2C(=O)c2cccc(Cl)c2)cc1 (stereo not drawn)

Source: ChEMBL document CHEMBL4011622, “The Structure-Activity Relationship of a Tetrahydroisoquinoline Class of N-Methyl-d-Aspartate Receptor Modulators that Potentiates GluN2B-Containing N-Methyl-d-Aspartate Receptors” (J Med Chem, 2017)
